From ChEMBL document CHEMBL1126896, “Preparation and anti-HIV activity of O-acylated heparin and dermatan sulfate derivatives with low anticoagulant effect” (J Med Chem, 1993)

What was measured:
MT4 [1] = experiment: Selectivity index for CC50 (cytotoxic concentration based on the reduction of the viability of mock-infected MT-4 cells) to that of EC50 against HIV-1; assay type: functional
Method in brief: (§1)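 MT-4 cells at 3 × 10^5 cells/mL were infected with HIV-1 IIIB or HIV-2 ROD at 100 CCID50/mL, or mock-infected, alongside serial compound dilutions. Viability was read by MTT after 5 days at 37 °C. CC50 comes from mock-infected cells and EC50 from protection against cytopathicity. Index = CC50/EC50.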

MT4 [2] = experiment: Selectivity index for CC50 (cytotoxic concentration based on reduction of viability of mock-infected MT-4 cells) to that of EC50 against HIV-2; assay type: functional; method in brief: as §1
MT4 [3] = experiment: Effective concentration to achieve 50% protection of MT-4 cells against the cytopathic effect of HIV-1; assay type: functional, cell-based
MT4 [4] = experiment: Effective concentration to achieve 50% protection of MT-4 cells against the cytopathic effect of HIV-2; assay type: functional, cell-based
[5] = In vitro anticoagulant activity determined by clotting test of activated partial thromboplastin time (APTT) on a pool of human plasma; assay type: functional
Method in brief: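 Activated partial thromboplastin time clotting test on pooled human plasma, run on an automatic coagulometer. Activities were calculated according to the European Pharmacopoeia.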

HuT78 = experiment: Giant-cell formation between persistently HIV-1 infected HUT-78 cells and uninfected MOLT-4 cells; assay type: functional, cell-based
Method in brief: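 MOLT-4 cells were co-cultured with an equal number of HUT-78 cells persistently infected with HIV-1 IIIB or HIV-2 ROD, with varying compound concentrations. Syncytia were counted by flow cytofluorography after 24 h. EC50 is the concentration giving 50% protection against giant-cell formation.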

[6] = Homo sapiens, MT4, read-out: EC50
[7] = Homo sapiens, HuT78, read-out: EC50

| Compound | Selectivity index (MT4 [1]) | Selectivity index (MT4 [2]) | EC50 (MT4 [3]; mt4) [µg/mL] | EC50 (MT4 [4]; mt4) [µg/mL] | APTT [5] [IU mg-1] | EC50 (HuT78; hut78) [µg/mL] | EC50 (MT4 [3]; [6]) [µg/mL] | EC50 (MT4 [4]; [6]) [µg/mL] | EC50 (HuT78; [7]) [µg/mL] |
| --- | --- | --- | --- | --- | --- | --- | --- | --- | --- |
| CCCC(=O)OC/C(=C\C(=O)[O-])O[C@H]1O[C@H](COS(=O)(=O)[O-])[C@@H](O[C@@H]2O[C@@H](C(=O)[O-])[C@@H](O[C@H]3O[C@H](COS(=O)(=O)[O-])[C@@H](O[C@@H]4O[C@@H](C(=O)[O-])[C@@H](O[C@H]5O[C@H](CS(=O)(=O)[O-])[C@@H](O)[C@H](OC(=O)CCC)[C@H]5NS(=O)(=O)[O-])[C@H](OC(=O)CCC)[C@H]4OS(=O)(=O)[O-])[C@H](OC(=O)CCC)[C@H]3NS(=O)(=O)[O-])[C@H](OC(=O)CCC)[C@H]2OS(=O)(=O)[O-])[C@H](OC(=O)CCC)[C@H]1NS(=O)(=O)[O-].[Na+].[Na+].[Na+].[Na+].[Na+].[Na+].[Na+].[Na+].[Na+].[Na+].[Na+] (stereo in doubt; 4k) | >980 | >1923 | 0.51 | 0.26 | 29.3 | 2 |  |  |  |
| CCCC(=O)O[C@@H]1[C@@H](OC(C)=O)[C@H](O[C@H]2[C@@H](OS(=O)(=O)[O-])[C@@H](NS(=O)(=O)[O-])[C@@H](O[C@@H]3C(C(=O)[O-])O[C@@H](O[C@H]4[C@H](OC(=O)CCC)[C@@H](CO)O[C@@H]4COS(=O)(=O)[O-])[C@H](OS(=O)(=O)[O-])[C@H]3OC(=O)CCC)O[C@@H]2COS(=O)(=O)[O-])O[C@H](C(=O)[O-])[C@H]1O[C@H]1O[C@H](COS(=O)(=O)[O-])[C@@H](O[C@@H]2O[C@@H](C(=O)[O-])[C@@H](O)[C@H](OC(=O)CCC)[C@H]2OC(C)=O)[C@H](OC(=O)CCC)[C@H]1NC(C)=O.[Na+].[Na+].[Na+].[Na+].[Na+].[Na+].[Na+].[Na+].[Na+] (some centres not stated) | 89 | 15.4 |  |  | 11 |  | 0.53 | 0.24 | 15.4 |
| CCCC(=O)OC/C(=C\C(=O)[O-])O[C@H]1O[C@H](COS(=O)(=O)[O-])[C@@H](O[C@@H]2O[C@@H](C(=O)[O-])[C@@H](O[C@H]3O[C@H](COS(=O)(=O)[O-])[C@@H](O[C@@H]4O[C@@H](C(=O)[O-])[C@@H](O[C@H]5O[C@H](CS(=O)(=O)[O-])[C@@H](O)[C@H](OC(=O)CCC)[C@H]5NS(=O)(=O)[O-])[C@H](OC(=O)CCC)[C@H]4OS(=O)(=O)[O-])[C@H](OC(=O)CCC)[C@H]3NS(=O)(=O)[O-])[C@H](OC(=O)CCC)[C@H]2OS(=O)(=O)[O-])[C@H](OC(=O)CCC)[C@H]1NS(=O)(=O)[O-].[Na+].[Na+].[Na+].[Na+].[Na+].[Na+].[Na+].[Na+].[Na+].[Na+].[Na+] (stereo in doubt; 4f) | >1136 | >1667 | 0.44 | 0.3 | 6.1 | 1.3 |  |  |  |
| CCCC(=O)OC/C(=C\C(=O)[O-])O[C@H]1O[C@H](COS(=O)(=O)[O-])[C@@H](O[C@@H]2O[C@@H](C(=O)[O-])[C@@H](O[C@H]3O[C@H](COS(=O)(=O)[O-])[C@@H](O[C@@H]4O[C@@H](C(=O)[O-])[C@@H](O[C@H]5O[C@H](CS(=O)(=O)[O-])[C@@H](O)[C@H](OC(=O)CCC)[C@H]5NS(=O)(=O)[O-])[C@H](OC(=O)CCC)[C@H]4OS(=O)(=O)[O-])[C@H](OC(=O)CCC)[C@H]3NS(=O)(=O)[O-])[C@H](OC(=O)CCC)[C@H]2OS(=O)(=O)[O-])[C@H](OC(=O)CCC)[C@H]1NS(=O)(=O)[O-].[Na+].[Na+].[Na+].[Na+].[Na+].[Na+].[Na+].[Na+].[Na+].[Na+].[Na+] (stereo in doubt; 4e) | >526 | >7142 | 0.95 | 0.07 | 4.5 | 43.7 |  |  |  |
| CC(=O)N[C@H]1[C@@H](O[C@H]2[C@H](OC(C)=O)[C@@H](OC(C)=O)[C@H](O[C@H]3[C@@H](OS(=O)(=O)[O-])[C@@H](NS(=O)(=O)[O-])[C@@H](O[C@@H]4C(C(=O)[O-])O[C@@H](O[C@H]5[C@H](OC(C)=O)[C@@H](CO)O[C@@H]5COS(=O)(=O)[O-])[C@H](OS(=O)(=O)[O-])[C@H]4OC(C)=O)O[C@@H]3COS(=O)(=O)[O-])O[C@@H]2C(=O)[O-])O[C@H](COS(=O)(=O)[O-])[C@@H](O[C@@H]2O[C@@H](C(=O)[O-])[C@@H](O)[C@H](OC(C)=O)[C@H]2OC(C)=O)[C@@H]1OC(C)=O.[Na+].[Na+].[Na+].[Na+].[Na+].[Na+].[Na+].[Na+].[Na+] (some centres not stated) | 76 | 1087 |  |  | 26 |  | 6.5 | 0.46 | 6.4 |
| CCCCOC(=O)/C=C(\COC(=O)CCC)OC1OC(COS(=O)(=O)[O-])C(OC2OC(C(=O)OCCCC)C(OC3OC(COS(=O)(=O)[O-])C(OC4OC(C(=O)OCCCC)C(OC5OC(COS(=O)(=O)[O-])C(O)C(OC(=O)CCC)C5NC(C)=O)C(OC(=O)CCC)C4OS(=O)(=O)[O-])C(OC(=O)CCC)C3NC(C)=O)C(OC(=O)CCC)C2OS(=O)(=O)[O-])C(OC(=O)CCC)C1NC(C)=O.[Na+].[Na+].[Na+].[Na+].[Na+] (configuration not stated) | >217 | >192 |  |  | 1.3 | 15 | 2.3 | 2.6 | 15 |
| CCCC(=O)OC/C(=C\C(=O)[O-])O[C@H]1O[C@H](COS(=O)(=O)[O-])[C@@H](O[C@@H]2O[C@@H](C(=O)[O-])[C@@H](O[C@H]3O[C@H](COS(=O)(=O)[O-])[C@@H](O[C@@H]4O[C@@H](C(=O)[O-])[C@@H](O[C@H]5O[C@H](CS(=O)(=O)[O-])[C@@H](O)[C@H](OC(=O)CCC)[C@H]5NS(=O)(=O)[O-])[C@H](OC(=O)CCC)[C@H]4OS(=O)(=O)[O-])[C@H](OC(=O)CCC)[C@H]3NS(=O)(=O)[O-])[C@H](OC(=O)CCC)[C@H]2OS(=O)(=O)[O-])[C@H](OC(=O)CCC)[C@H]1NS(=O)(=O)[O-].[Na+].[Na+].[Na+].[Na+].[Na+].[Na+].[Na+].[Na+].[Na+].[Na+].[Na+] (stereo in doubt; 4d) | >382 | >12500 | 1.31 | 0.04 | 2.9 | 37.3 |  |  |  |
| CCCCCC(=O)OC/C(=C\C(=O)[O-])OC1OC(COS(=O)(=O)[O-])C(OC2OC(C(=O)[O-])C(OC3OC(COS(=O)(=O)[O-])C(OC4OC(C(=O)[O-])C(OC5OC(CS(=O)(=O)[O-])C(O)C(OC(=O)CCCCC)C5NS(=O)(=O)[O-])C(OC(=O)CCCCC)C4OS(=O)(=O)[O-])C(OC(=O)CCCCC)C3NS(=O)(=O)[O-])C(OC(=O)CCCCC)C2OS(=O)(=O)[O-])C(OC(=O)CCCCC)C1NS(=O)(=O)[O-].[Na+].[Na+].[Na+].[Na+].[Na+].[Na+].[Na+].[Na+].[Na+].[Na+].[Na+] (stereo in doubt; 2e) | >1613 | >294 | 0.31 | 1.71 | 7 | 2.9 |  |  |  |
| CCCC(=O)OC/C(=C\C(=O)[O-])O[C@H]1O[C@H](COS(=O)(=O)[O-])[C@@H](O[C@@H]2O[C@@H](C(=O)[O-])[C@@H](O[C@H]3O[C@H](COS(=O)(=O)[O-])[C@@H](O[C@@H]4O[C@@H](C(=O)[O-])[C@@H](O[C@H]5O[C@H](CS(=O)(=O)[O-])[C@@H](O)[C@H](OC(=O)CCC)[C@H]5NS(=O)(=O)[O-])[C@H](OC(=O)CCC)[C@H]4OS(=O)(=O)[O-])[C@H](OC(=O)CCC)[C@H]3NS(=O)(=O)[O-])[C@H](OC(=O)CCC)[C@H]2OS(=O)(=O)[O-])[C@H](OC(=O)CCC)[C@H]1NS(=O)(=O)[O-].[Na+].[Na+].[Na+].[Na+].[Na+].[Na+].[Na+].[Na+].[Na+].[Na+].[Na+] (stereo in doubt; 3d) | 1480 | 914 | 0.21 | 0.36 | 9 | 10.3 |  |  |  |
| O=C([O-])/C=C(\COC(=O)c1ccccc1)OC1OC(COS(=O)(=O)[O-])C(OC2OC(C(=O)[O-])C(OC3OC(COS(=O)(=O)[O-])C(OC4OC(C(=O)[O-])C(OC5OC(COS(=O)(=O)[O-])C(O)C(OC(=O)c6ccccc6)C5NS(=O)(=O)[O-])C(OC(=O)c5ccccc5)C4OS(=O)(=O)[O-])C(OC(=O)c4ccccc4)C3NS(=O)(=O)[O-])C(OC(=O)c3ccccc3)C2OS(=O)(=O)[O-])C(OC(=O)c2ccccc2)C1NS(=O)(=O)[O-].[Na+].[Na+].[Na+].[Na+].[Na+].[Na+].[Na+].[Na+].[Na+].[Na+].[Na+] (configuration not stated) | >5000 | >2500 |  |  | 8 |  | 0.1 | 0.2 | 3 |
| CCCCCC(=O)O[C@@H]1[C@@H](OC(C)=O)[C@H](O[C@H]2[C@H](OS(=O)(=O)[O-])[C@@H](NS(=O)(=O)[O-])[C@@H](O[C@H]3[C@H](OC(=O)CCCCC)[C@@H](OS(=O)(=O)[O-])[C@H](O[C@H]4[C@H](OC(=O)CCCCC)[C@@H](CO)O[C@@H]4COS(=O)(=O)[O-])O[C@H]3C(=O)[O-])O[C@@H]2COS(=O)(=O)[O-])O[C@H](C(=O)[O-])[C@H]1O[C@H]1O[C@H](COS(=O)(=O)[O-])[C@@H](O[C@@H]2O[C@@H](C(=O)[O-])[C@@H](O)[C@H](OC(=O)CCCCC)[C@H]2OC(C)=O)[C@H](OC(=O)CCCCC)[C@H]1NC(C)=O.[Na+].[Na+].[Na+].[Na+].[Na+].[Na+].[Na+].[Na+].[Na+] | <1 | 9 |  |  | 4 |  | > 100 | 5.4 | 8.9 |
